Test results published in ChEMBL document CHEMBL4715918, “Syntheses and evaluation of acridone-naphthalimide derivatives for regulating oncogene PDGFR-β expression” (Bioorg Med Chem, 2021).

Columns and labels:
Quadruplex DNA [1] = test: Binding affinity to 5'-biotin-d [GCTGGGAGAAGGGGGGGCGGCGGGGCAGGGAGGGTGGACGC]-3' G4-quadruplex DNA (unknown origin) by surface plasmon resonance assay; assay type: nucleic-acid assay
Method in brief: (§1)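 SPR: biotinylated oligomers were captured on a neutravidin chip at ~1000 RU, with a blank reference cell. Running buffer was 20 mM MES pH 5.5, 100 mM KCl, 0.05% Tween-20 for the i-motif, or 50 mM Tris-HCl pH 7.4, 100 mM KCl for the G-quadruplex. Ligand was injected at 0–10 μM (six concentrations), with 200 s association and 300 s dissociation at 25 °C.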

[2] = Binding affinity to 5'-biotin-d [GCGTCCACCCTCCCTGCCCCGCCGCCCCCCCITCTCCCAGC]-3' i-motif DNA (unknown origin) by surface plasmon resonance assay; method in brief: as §1
[3] = Binding affinity to FAM-labeled 5'-biotin-d [GCGTCCACCCTCCCTGCCCCGCCGCCCCCCCITCTCCCAGC]-3' i-motif DNA (unknown origin) by microscale thermophoresis assay
Method in brief: (§2)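 Microscale thermophoresis with DNA held constant at 1 µM. Compound serially diluted 3:4 from 10 µM over 12 points. Samples run in standard glass capillaries with LED and laser power both at 20%. KD derived by fitting.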

Quadruplex DNA [4] = test: Binding affinity to FAM-labeled 5'-biotin-d [GCTGGGAGAAGGGGGGGCGGCGGGGCAGGGAGGGTGGACGC]-3' G4-quadruplex DNA (unknown origin) by microscale thermophoresis assay; assay type: nucleic-acid assay; method in brief: as §2
Quadruplex DNA [5] = test: Binding affinity to 5'-biotin-d [GCTGGGAGAAGGGGGGGCGGCGGGGCAGGGAGGGTGGACGC]-3' G4-quadruplex DNA (unknown origin) assessed as change in melting temperature at 10 uM by CD spectroscopy; assay type: nucleic-acid assay
Method in brief: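 Oligomer 2 µM in Tris-HCl pH 7.4, annealed (95 °C for 5 min, slow cooling, 4 °C overnight). Ligand 10 µM. CD ellipticity followed at 263 nm over 25–95 °C; ΔTm taken against DNA alone.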

Quadruplex DNA [6] = test: Binding affinity to 5'-biotin-d [GCTGGGAGAAGGGGGGGCGGCGGGGCAGGGAGGGTGGACGC]-3' G4-quadruplex DNA (unknown origin) assessed as decrease in positive peak by CD spectroscopy; assay type: nucleic-acid assay; conditions: dose 2-10 equiv
Method in brief: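 CD spectra: oligomers at 2 μM final, in BPES pH 5.5 (i-motif) or Tris-HCl pH 7.4 (G-quadruplex). Samples were annealed (95 °C 5 min, slow cool, 4 °C overnight), then titrated with increasing compound. Spectra were recorded at 25 °C over 230–330 nm in a 1 mm cuvette, buffer-subtracted, averaged and smoothed.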

Quadruplex DNA [7] = test: Binding affinity to 5'-FAM-GGGAGAAGGGGGGGCGGCGGGGCAGGGAGGGTGGAC-TAMRA-3' G4-quadruplex DNA (unknown origin) assessed as stabilization G4-quadruplex structure by measuring increase in I585/I518 ratio by FRET assay; assay type: nucleic-acid assay; conditions: dose 2-10 equiv
Method in brief: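 FRET probe dual-labelled FAM/TAMRA, annealed, 10 µM in 10 mM Tris-HCl pH 7.4 with 10 mM KCl; compound added in equal volume. Emission 500–700 nm recorded, corrected for compound signal in the same buffer; I585/I518 ratio compared.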

MCF7 [8] = test: Binding affinity to wild type PDGFRbeta promoter (unknown origin) in human MCF7 cells after 48 hrs by dual luciferase reporter assay; assay type: cell-based
Method in brief: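 MCF-7 cells were transfected with 200 ng psiCHECK2 plasmid carrying the wild-type PDGFR-β promoter. After 4 h, compound was added at various concentrations and cells were incubated 48 h at 37 °C. Cells were washed with cold PBS and dual-luciferase signals read for 10 s. Renilla activity was normalised to firefly.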

HEK293 = test: Cytotoxicity against HEK293 cells assessed as reduction in cell viability after 48 hrs by MTT assay; assay type: cell-based; conditions: Homo sapiens, HEK293, 48 h
Method in brief: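 MTT assay: cells seeded at 5.0 × 10³/well, grown 12 h, then exposed to graded compound concentrations for 48 h at 37 °C/5% CO2. 2.5 mg/mL MTT was added for 4 h, formazan dissolved in DMSO, and absorbance read at 570 nm. Each dose in triplicate; IC50 from percent survival versus negative control.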

MCF7 [9] = test: Induction apoptosis in human MCF7 cells incubated for 24 hrs by Annexin-FTTC/PI staining based flow cytometric analysis; assay type: functional, cell-based; conditions: dose 1.25-5 µM
MCF7 [10] = test: Inhibition of colony formation in human MCF7 cells after 7 days by crystal staining based assay; assay type: functional, cell-based; conditions: dose 0.3125-2.5 µM, time 7.0 day
Method in brief: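 MCF-7 cells were seeded at 1,000/well and grown 24 h, then exposed 7 days to 2.5, 1.25, 0.625, 0.3125 μM compound or DMSO. Colonies were fixed in methanol, stained with crystal violet and imaged.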

MCF7 [11] = test: Induction of cell cycle arrest in human MCF7 cells assessed as accumulation at G2/M phase at 0.625 to 10 uM after 48 hrs by propidium iodide staining based flow cytometric analysis (reference value: 15.8%); assay type: functional; conditions: dose 0.625-10 µM
Method in brief: (§3)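 MCF-7 cells, 2 × 10^5/well, were pre-grown 12 h, then treated with 10, 5, 2.5, 1.25, 0.625 μM compound or DMSO. Cells were fixed in 75% ethanol at −20 °C overnight. Staining was 50 μg/mL PI with RNase A, 30 min at room temperature in the dark. Flow cytometry collected 10,000 events; phase distribution was determined.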

MCF7 [12] = test: Induction of cell cycle arrest in human MCF7 cells assessed as accumulation at G2/M phase after 48 hrs by propidium iodide staining based flow cytometric analysis; assay type: functional; conditions: dose 0.625-10 µM; method in brief: as §3
[13] = Toxicity in nude BALB/c mouse xenografted with human MCF7 cells assessed as reduction in body weight at 2.5 to 10 mg/kg, ip administered for 34 days; assay type: organism-based; conditions: in vivo, 816 h, dose 2.5-10 mg/kg, time 34 day
Method in brief: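 Nude BALB/c females bearing subcutaneous MCF-7 xenografts were dosed ip once daily for 34 days at 2.5, 5.0 or 10 mg/kg, with saline vehicle (100 µL) as control. Body weight was recorded every 2 days. After euthanasia by cervical dislocation, heart, liver, spleen and kidney were removed and weighed.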

MCF7 [14] = test: Induction apoptosis in human MCF7 cells assessed as viable cells at 1.25 uM incubated for 24 hrs by Annexin-FTTC/PI staining based flow cytometric analysis (reference value: 99.7%); assay type: functional; conditions: read-out: Activity
MCF7 [15] = test: Induction apoptosis in human MCF7 cells assessed as viable cells at 2.5 uM incubated for 24 hrs by Annexin-FTTC/PI staining based flow cytometric analysis (reference value: 99.7%); assay type: functional; conditions: read-out: Activity
MCF7 [16] = test: Induction apoptosis in human MCF7 cells assessed as viable cells at 5 uM incubated for 24 hrs by Annexin-FTTC/PI staining based flow cytometric analysis (reference value: 99.7%); assay type: functional; conditions: read-out: Activity
MCF7 [17] = test: Induction apoptosis in human MCF7 cells assessed as early apoptotic cells at 5 uM incubated for 24 hrs by Annexin-FTTC/PI staining based flow cytometric analysis (reference value: 0.28%); assay type: functional
MCF7 [18] = test: Induction apoptosis in human MCF7 cells assessed as late apoptotic cells at 2.5 uM incubated for 24 hrs by Annexin-FTTC/PI staining based flow cytometric analysis (reference value: 0%); assay type: functional

Which Kd (Quadruplex DNA [1]) does the source give for `Cc1ccc2c(c1)c(=O)c1cc(C(=O)NCCCN(C)CCCN3C(=O)c4cccc5c(N6CCN(C)CC6)ccc(c45)C3=O)ccc1n2-c1ccc(C(=O)NCCCN(C)CCCN2C(=O)c3cccc4c(N5CCN(C)CC5)ccc(c34)C2=O)cc1` here?
Its Kd is 3.23 µM.

What about the Kd [2] of the same compound?
The Kd was 3.12 µM.

What about the Kd [3] of the same compound?
The Kd was 4.52 µM.

And the Kd (Quadruplex DNA [4])?
The Kd was 6.11 µM.

And the ΔTm (Quadruplex DNA [5])?
The ΔTm was > 20 °C.

And the Activity (Quadruplex DNA [6])?
Its Activity is “Dose-dependent effect”.

What about the Activity (Quadruplex DNA [7]) of the same compound?
Its Activity is “Dose-dependent effect”.

And the Activity (MCF7 [8])?
Its Activity is “Dose-dependent effect”.

And the IC50 (HEK293)?
Its IC50 is > 50 µM.

What about the Activity (MCF7 [9]) of the same compound?
The Activity was “Dose-dependent effect”.

What about the inhibition (MCF7 [10]) of the same compound?
Its inhibition is “Dose-dependent effect”.

What about the Activity (MCF7 [11]) of the same compound?
Its Activity is 31.5%.

And the Activity (MCF7 [12])?
The Activity was “Dose-dependent effect”.

And the Activity [13]?
Its Activity is “Non-Toxic”.

What about the viability at 1.25 µM (MCF7 [14]) of the same compound?
Its viability at 1.25 µM is 91.4%.

What about the viability at 2.5 µM (MCF7 [15]) of the same compound?
Its viability at 2.5 µM is 71.4%.

And the viability at 5 µM (MCF7 [16])?
Its viability at 5 µM is 13%.

What about the Activity (MCF7 [17]) of the same compound?
Its Activity is 33.5%.

What about the Activity (MCF7 [18]) of the same compound?
The Activity was 1.96%.
